Data: PMC9398166 (Molecular Cancer Therapeutics, 2021)

What was measured:
[1] = Pharmacokinetic/pharmacodynamic analysis of phospho-ALK; assay type: in vivo, mice; details: SCID/beige, mouse, plasma, oral
[2] = target: EML4-ALK G1202R/L1196M fusion phosphorylation (Homo sapiens, UniProt Q9HC35+Q9UM73, G1202R/L1196M); experiment: as above; assay type: in vivo, mice; details: mouse, read-out: phosphorylation inhibition of EML4-ALK G1202R/L1196M fusion
[3] = Pharmacokinetics and brain distribution after repeat oral administration; assay type: in vivo; details: male Sprague Dawley rats; single oral administration
Procedure, shortened: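 Male Sprague Dawley rats received 10 mg/kg orally once daily for 7 consecutive days. Plasma concentration profiles were determined on days 1 and 7. On day 7, terminal samples of plasma, cerebrospinal fluid and brain tissue were collected 1, 4 and 24 h postdose and analyzed by LC/MS-MS. Brain tissue levels were compared with plasma levels.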

Free = assay type: in vivo, mice; details: SCID/beige, mouse, plasma, oral, 5 mg/kg
[4] = patients; ref FDA label; cited from earlier work
[5] = ref FDA label; cited from earlier work
ALK(G1202R) = details: cited from earlier work

| SMILES | concentration at 2 h [1] [nM] | inhibition at 0.0195 µM [2] [%] | absorption [3] | elimination half-life [3] | concentration at 12 h (Free) [nM] | AUC0–24h [4] [ng·h/mL] | Cave unbound exposure [4] | plasma protein binding [5] [%] | unbound exposure necessary for maximum antitumor efficacy (ALK(G1202R); preclinical ALK(G1202R) xenograft model) [nmol/L] | EC90 (ALK(G1202R); read-out: EC90 unbound exposure for inhibition of ALK(G1202R) phosphorylation, preclinical xenograft model) [nM] |
| --- | --- | --- | --- | --- | --- | --- | --- | --- | --- | --- |
| CC1(C)COc2ccc(F)cc2CN2c3nc4c(cnn4cc3OC[C@H]2C(F)F)C(=O)N1 [TPX-0131, (4S)-4-(difluoromethyl)-8-fluoro-13,13-dimethyl-3,4,13,14-tetrahydro-6H-18,1-(metheno)[1,4]oxazino[3,4-i]pyrazolo[4,3-f][1,4,8,10]benzoxatriazacyclotridecin-15(12H)-one] | 19.5 | > 90 | rapid absorption | long elimination half-life |  |  |  |  |  |  |
| C[C@H]1Oc2cc(cnc2N)-c2c(nn(C)c2C#N)CN(C)C(=O)c2ccc(F)cc21 [Lorlatinib, lorlatinib] |  |  |  |  | 358 | 5650 | approximately 155 nmol/L | 66 | […] | […] |
